The structures appear in SMILES notation. The source made the active and inactive calls. The calls are words filed in the database; no cut-off is given here.

The test system of assay [1] is Pseudomonas aeruginosa. In words: Anti-virulence effect in Pseudomonas aeruginosa PAO1 assessed as inhibition of pyocyanin production at 25 ug/ml. It is filed as functional. The arrangement: scale not given: the % may be the effect or the level left. To be noted: dose 25 µg/ml. In short, it runs like this: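 Overnight PAO1 culture in LB at 37 °C, diluted to OD600 0.05 and subcultured 5–7 h to mid-log phase, then re-diluted to OD600 0.05. Grown 18 h at 37 °C and 200 rpm with compound (6.25, 12.5, 25 μg mL−1) or DMSO. Supernatant extracted into chloroform, back-extracted into 0.2 M HCl, read at 520 nm.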

In assay [2] the test system is Pseudomonas aeruginosa. In words: Inhibition of biofilm formation in Pseudomonas aeruginosa PAO1 assessed as reduction in biofilm by measuring scattered appearance at 25 ug/ml incubated for 24 hrs by scanning electron microscopic assay. It is filed as functional, organism-based. To be noted: dose 25.0 µg/ml. Summed up: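 PAO1 biofilms on coverslips treated with compound at 6.25, 12.5 or 25 μg mL−1 or DMSO. Coverslips PBS-washed, fixed in 2.5% glutaraldehyde, ethanol-dehydrated, freeze-dried, gold-coated and imaged by SEM.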

Assay [3] deals with Pseudomonas aeruginosa. In words: Inhibition of biofilm formation in Pseudomonas aeruginosa PAO1 at 1/2 times MIC incubated for 24 hrs crystal violet staining based SEM assay. It is filed as functional.
Assay [4] is described as follows: Inhibition of quorum sensing system in Pseudomonas aeruginosa PAO1 assessed as reduction in 3-oxo-C12-HSL level at 12.5 ug/ml incubated for 24 hrs by LC-MS/MS method. Particulars: dose 12.5 µg/ml.
In assay [5] the test system is Pseudomonas aeruginosa. Nature of the assay: Inhibition of biofilm formation in Pseudomonas aeruginosa PAO1 incubated for 24 hrs crystal violet staining based SEM assay. It counts as functional, organism-based.
The test system of assay [6] is Pseudomonas aeruginosa. Nature of the assay: Downregulation of pqsR gene expression in Pseudomonas aeruginosa PAO1 assessed as fold decrease at 25 ug/ml by RT-qPCR analysis. It counts as functional. Particulars: dose 25 µg/ml. (Real-time PCR tracks product formation cycle by cycle.)
The subject of assay [7] is Pseudomonas aeruginosa. In words: Downregulation of sucD gene expression in Pseudomonas aeruginosa PAO1 assessed as fold decrease at 25 ug/ml by RT-qPCR analysis. It is filed as functional. Particulars: dose 25 µg/ml.
The subject of assay [8] is Pseudomonas aeruginosa. In words: Antibacterial activity against Pseudomonas aeruginosa PAO1 assessed as bacterial growth inhibition at 6.25 to 25 ug/ml by serial dilution method. It counts as functional, organism-based. To be noted: dose 6.25-25 µg/ml. In short, it runs like this:
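PAO1 in LB, 37 °C. MIC by CLSI 2-fold serial dilution in Mueller–Hinton broth, inoculum 1–5 × 10^5 CFU mL−1, DMSO stocks. Growth curves: overnight culture diluted to OD600 = 0.05, subcultured to mid-log, rediluted to OD600 = 0.05, 3 mL with compound; OD620 read at 1, 3, 5, 7, 9, 11 and 24 h at 37 °C; DMSO negative control.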

Assay [9] has as its system Pseudomonas aeruginosa. Nature of the assay: Inhibition of biofilm formation in Pseudomonas aeruginosa PAO1 at 25 ug/ml incubated for 24 hrs crystal violet staining based assay. It is filed as functional. Summed up:
(§1)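 PAO1 grown statically for 24 h in LB ± compound in 24-well plates. Planktonic cells removed; attached cells stained with 0.05% crystal violet, rinsed, dissolved in 95% ethanol, read at OD570. DMSO negative, resveratrol positive control; SD from three independent experiments.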

The test system of assay [10] is Pseudomonas aeruginosa. In words: Inhibition of biofilm formation in Pseudomonas aeruginosa PAO1 at 6.25 ug/ml incubated for 24 hrs crystal violet staining based assay. It counts as functional. Summed up: as §1
Assay [11] has as its system Pseudomonas aeruginosa. Nature of the assay: Inhibition of biofilm formation in Pseudomonas aeruginosa PAO1 at 12.5 ug/ml incubated for 24 hrs crystal violet staining based assay. It counts as functional. Summed up: as §1
For assay [12], the system named is Pseudomonas aeruginosa. Nature of the assay: Anti-virulence effect in Pseudomonas aeruginosa PAO1 assessed as decrease in protease level at 25 ug/ml. It is filed as functional. Set-up: scale not given: the % may be the effect or the level left. Particulars: dose 25 µg/ml. Summed up: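 Overnight PAO1 culture diluted 1:100 into LB with compound (6.25–25 μg mL−1), grown at 37 °C and 180 rpm; DMSO and RSV (25 μg mL−1) as controls. Culture supernatant mixed with 2% azocasein in 1 M Tris–HCl pH 8.0 for 15 min at 37 °C. Reaction stopped with 10% TCA, centrifuged, NaOH added, read at OD440.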

Assay [13] concerns Pseudomonas aeruginosa. Nature of the assay: Anti-virulence effect in Pseudomonas aeruginosa PAO1 assessed as inhibition of EPS production at 25 ug/ml. It counts as functional. The arrangement: scale not given: the % may be the effect or the level left. Particulars: dose 25 µg/ml. Summed up: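 PAO1 grown with compound (6.25–25 μg mL−1) in 24-well plates for 24 h at 37 °C and 180 rpm; DMSO and RSV (25 μg mL−1) as controls. Biofilms washed with water, then treated with 0.9% NaCl, 5% phenol and 0.2% hydrazine sulfate. Held 1 h in the dark, read at OD490. Three independent experiments.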

Take `Cc1cccc(C#N)c1Cc1c[nH]c2ccccc12`: the Activity in the assay on Pseudomonas aeruginosa [1] was 73%; in the assay with Pseudomonas aeruginosa [12], 51%; in the assay with Pseudomonas aeruginosa [13], 37%. In addition, the inhibition (in general, how much of the control response was suppressed) in the assay with Pseudomonas aeruginosa [2] was “Active”. In addition, in the assay on Pseudomonas aeruginosa [3], the “inhibition (INH)” value was 52%. Moreover, the inhibition was 72% in assay [4] and “Dose-dependent-effect” with Pseudomonas aeruginosa [5]. Further, the “fold change (FC)” value in the assay with Pseudomonas aeruginosa [6] was 7.41; in the assay with Pseudomonas aeruginosa [7], 5.65. In the assay with Pseudomonas aeruginosa [8], the result was inactive. Moreover, the inhibition at 25 µg/mL with Pseudomonas aeruginosa [9] worked out at 70%. The compound also registered an inhibition at 6.25 µg/mL in the assay on Pseudomonas aeruginosa [10] of 32%. Moreover, at 12.5 µg/mL the inhibition in the assay with Pseudomonas aeruginosa [11] was 53%.
